Series [1] deals with A549. Nature of the series: Cytotoxicity against human A549 cells after 24 hrs by HTCFA. Type of series: functional, cell-based. Particulars: A549, 24 h. Put shortly:
(§1)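 Clonogenic (HTCFA) assay on adherent A549 cells seeded in triplicate at 10^2–10^5 cells per well; after 24 h, medium replaced by serum-free UltraCulture and cells exposed 24 h to 6–8 concentrations from fresh DMSO solutions (final DMSO 1%).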

Series [2] can be described thus: Stability in ultraculture medium after 24 hrs by HPLC-MS. Type of series: physicochemical. To be noted: read-out: Stability. In short, it runs like this: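 Compound held in UltraCulture medium at 37 °C for 24 h. The fraction remaining was quantified by HPLC-MS peak area (AUC) on a C12 reversed-phase column.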
In series [3] the test system is A549. Nature of the series: Ratio of IC50 for human A549 cells to IC50 for human A549 cells in presence of cleaving enzyme. Type of series: functional. In short, it runs like this: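 QIC50 is the IC50 of the prodrug alone divided by its IC50 with the cleaving glycosidase present. Both values come from the 24 h exposure A549 clonogenic assay with 9–10 days of outgrowth and methylene blue colony counts.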

The test system of series [4] is A549. Nature of the series: Cytotoxicity against human A549 cells after 24 hrs in presence of cleaving enzyme by HTCFA. It counts as functional, cell-based. To be noted: A549, 24 h. Put shortly:
as §1

Regarding `C[C@H]1[C@@H]2CN(C(=O)c3cc4cc(OCCN(C)C)ccc4[nH]3)C3=CC(=O)c4ccccc4[C@@]312`, in the series on A549 [1], the IC50 (usually the midpoint of a concentration-inhibition curve) amounted to 0.75 nM.

For `C[C@@H](Cl)[C@@H]1CN(C(=O)c2cc3cc(OCCN(C)C)ccc3[nH]2)c2cc(O[C@@H]3O[C@H](CO)[C@H](O)[C@H](O)[C@H]3O)c3ccccc3c21`, in series [2], the remaining at 24 h was 27%. The figures for the IC50 in the series on A549 [1] and with A549 [4] were 3600 nM and 0.8 nM, respectively. Moreover, the “Ratio IC50” value with A549 [3] came out at 4800.

Compound `C[C@@H](Cl)[C@@H]1CN(C(=O)c2cc3cc(OCCN(C)C)ccc3[nH]2)c2cc(O)c3ccccc3c21` gave an IC50 in the series with A549 [1] of 0.75 nM.

For the origin of these results see ChEMBL document CHEMBL1139390, “Synthesis and biological studies of different duocarmycin based glycosidic prodrugs for their use in the antibody-directed enzyme prodrug therapy” (J Med Chem, 2009).
